Measurements taken from the array DNA melting data of Ke et al. (doi:10.1101/2024.01.08.574731).

Legend:
[1] = melting temperature; fluorescence melt of hairpins on a sequencing array, two-state fit, raised by 9.35 °C to match UV melts; conditions: sodium 0.088 M
In short: (§1)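 With Cy3 and quencher oligos annealed, library hairpins on a sequenced MiSeq flow cell were imaged for Cy3 fluorescence in 50 mM Na-HEPES pH 8.0, 25 mM NaCl, in 2.5 °C steps up to 60 °C. Melting temperature and folding enthalpy were derived from bootstrapped two-state fits of signals normalised to pre-quench Cy3 and to control constructs. Four replicates were combined by inverse variance, with fitted temperatures raised by 9.35 °C to match UV melts.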

[2] = folding enthalpy; higher = less favourable; fluorescence melt of hairpins on a sequencing array, two-state fit; conditions: sodium 0.088 M
In short: as §1

Sequence | Tm [1] [°C] | folding enthalpy [2] [kcal/mol]
GATCGTTTGTACGATC ((((((....)))))) | 56 | -37.3
GATCGTTTTCACGATC ((((((....)))))) | 55.4 | -45.2
GATCTAAAACTAGATC ((((((....)))))) | 31.1 | -21.1
GATCTAAAGTTAGATC ((((((....)))))) | 36.7 | -26.1
GATCTAAATCTAGATC ((((((....)))))) | 35.4 | -25.2
GATCTAAATGTAGATC ((((((....)))))) | 36.7 | -26.8
GATCTAACACTAGATC ((((((....)))))) | 36.9 | -24.6
GATCTAACGATAGATC ((((((....)))))) | 34.1 | -29.4
GATCTAACGTTAGATC ((((((....)))))) | 48.3 | -47
GATCTAACTTTAGATC ((((((....)))))) | 43.2 | -29.9
GATCTAAGCATAGATC ((((((....)))))) | 40.3 | -32.2
GATCTAAGCTAGATC ((((((...)))))) | 39.5 | -21.5
GATCTAAGCTTAGATC ((((((....)))))) | 47.5 | -53.5
GATCTAAGGCTAGATC ((((((....)))))) | 38.8 | -25.3
GATCTAAGTTAGATC ((((((...)))))) | 37.3 | -29.9
GATCTAATACTAGATC ((((((....)))))) | 37.4 | -30.1
GATCTAATCATAGATC ((((((....)))))) | 38.6 | -34.8
GATCTAATTATAGATC ((((((....)))))) | 37.9 | -29
GATCTACACATAGATC ((((((....)))))) | 43.2 | -44.3
GATCTACCAGTAGATC ((((((....)))))) | 48.9 | -32.6

Sequence | Tm [1] [°C] | folding enthalpy [2] [kcal/mol]
GATCTACCGATAGATC ((((((....)))))) | 37.8 | -35.5
GATCTACGGGTAGATC ((((((....)))))) | 51.1 | -42.6
GATCTACGTGTAGATC ((((((....)))))) | 55.2 | -48.5
GATCTACTGTAGATC ((((((...)))))) | 41.1 | -36.8
GATCTACTTCTAGATC ((((((....)))))) | 38.7 | -33.5
GATCTAGAACTAGATC ((((((....)))))) | 44.9 | -34.2
GATCTAGAATTAGATC ((((((....)))))) | 45.2 | -35
GATCTAGACGTAGATC ((((((....)))))) | 44.8 | -38.9
GATCTAGAGTAGATC ((((((...)))))) | 34.8 | -28.1
GATCTAGAGTTAGATC ((((((....)))))) | 37.7 | -24
GATCTAGCACTAGATC ((((((....)))))) | 47.1 | -43.9
GATCTAGCAGTAGATC ((((((....)))))) | 43.2 | -31.2
GATCTAGCTATAGATC ((((((....)))))) | 47.7 | -40.2
GATCTAGGCCTAGATC ((((((....)))))) | 52.4 | -56
GATCTAGTCATAGATC ((((((....)))))) | 50 | -38.4
GATCTAGTGATAGATC ((((((....)))))) | 45.7 | -34.5
GATCTAGTTGTAGATC ((((((....)))))) | 41.2 | -28.2
GATCTATAAATAGATC ((((((....)))))) | 39.9 | -35.4
GATCTATAGCTAGATC ((((((....)))))) | 36.5 | -28.7
GATCTATATTTAGATC ((((((....)))))) | 43.1 | -34.6
